The target of one experiment is Interleukin-2 (Homo sapiens, UniProt P60568). The experiment in a line: Inhibition of IL2-induced STAT5 phosphorylation in human NK92 cells incubated for 30 mins followed by IL-2 stimulation and measured after 1 hr by alphascreen assay.
The target of experiment [1] is T1, Interleukin-15 (Homo sapiens, UniProt P40933). Description: Inhibition of IL-15-induced STAT5 phosphorylation in human NK92 cells incubated for 30 mins followed by IL-15 stimulation and measured after 1 hr by alphascreen assay.
T1 sequence (P40933 whole entry): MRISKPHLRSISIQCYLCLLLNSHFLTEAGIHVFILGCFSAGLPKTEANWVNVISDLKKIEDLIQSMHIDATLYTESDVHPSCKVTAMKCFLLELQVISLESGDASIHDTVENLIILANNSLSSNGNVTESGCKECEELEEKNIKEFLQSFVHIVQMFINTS
For experiment [2], the target named is T1, Interleukin-15. The experiment in a line: Binding affinity to recombinant human IL-15 assessed as dissociation constant by SPR analysis. An outline of the steps: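 IL-15 covalently immobilized on sensor chip; compounds flowed at increasing concentrations and binding monitored by surface plasmon resonance; Kd derived from direct interaction.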

Molecules are shown by their SMILES.

Interleukin-2, sequence (P60568 whole entry): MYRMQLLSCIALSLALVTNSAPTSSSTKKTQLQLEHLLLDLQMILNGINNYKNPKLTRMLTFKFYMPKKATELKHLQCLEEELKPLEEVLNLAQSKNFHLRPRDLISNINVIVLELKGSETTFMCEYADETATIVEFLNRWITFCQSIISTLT

Consider `Cn1c(Cc2nn(C)c(=O)c3ccccc23)nnc1SCC(=O)Nc1ccc(Cl)cc1Cl`, for which the figures for the IC50 at Interleukin-2 and on Interleukin-15 [1] were 7.7 µM and 4.5 µM, respectively.
In the case of `Cn1c(Cc2nn(C)c(=O)c3ccccc23)nnc1SCCCCCCCC(=O)Nc1ccc(Cl)cc1Cl`, the half-maximal inhibitory concentration (IC50) was 0.35 µM against Interleukin-2 and 0.19 µM on Interleukin-15 [1]. Further, at Interleukin-15 [2] (read-out: Kd), the Kd was 1.3 µM.
Taken in the same sequence, the figures for `Cn1nc(Cc2nnc(SCCCCCCCC(=O)Nc3ccc(Cl)cc3Cl)[nH]2)c2ccccc2c1=O` were 0.45 µM, 0.28 µM and 2.4 µM.
Taken in the same sequence, the figures for `Cn1c(Cc2nn(CCC=O)c(=O)c3ccccc23)nnc1SCCCCCCCC(=O)Nc1ccc(Cl)cc1Cl` were 21.9 µM, 14.9 µM and 7.8 µM.
`Cn1c(Cc2nn(CCC=O)c(=O)c3ccccc23)nnc1SCC(=O)Nc1ccc(Cl)cc1Cl`: the IC50 at Interleukin-2 is more than 30 µM; against Interleukin-15 [1], 20 µM.
On to `CN(C)CCCn1nc(Cc2nnc(SCC(=O)Nc3ccc(Cl)cc3Cl)n2C)c2ccccc2c1=O`, for which the IC50 on Interleukin-2 and against Interleukin-15 [1] was more than 30 µM in each case.
Turning to `Cn1nc(Cc2nnc(SCC(=O)Nc3ccc(Cl)cc3Cl)n2CCCO)c2ccccc2c1=O`, the IC50 at Interleukin-2 and on Interleukin-15 [1] was more than 30 µM throughout.
As for `Cn1nc(Cc2nnc(SCCCCCCCC(=O)Nc3ccc(Cl)cc3Cl)n2CCC=O)c2ccccc2c1=O`, the IC50 against Interleukin-2 turned out to be 0.96 µM; against Interleukin-15 [1], 0.71 µM. The Kd at Interleukin-15 [2] (read-out: Kd) came out at 5.9 µM.
Taken in the same sequence, the figures for `Cn1c(Cc2nn(CCCO)c(=O)c3ccccc23)nnc1SCCCCCCCC(=O)Nc1ccc(Cl)cc1Cl` were more than 30 µM, more than 30 µM and 3.9 µM.
For `Cn1c(Cc2nn(CCC(=O)O)c(=O)c3ccccc23)nnc1SCC(=O)Nc1ccc(Cl)cc1Cl`, the IC50 on Interleukin-2 and at Interleukin-15 [1] was more than 30 µM throughout.
`Cn1nc(Cc2nnc(SCC(=O)Nc3ccc(Cl)cc3Cl)n2CCC(=O)O)c2ccccc2c1=O`: the IC50 against Interleukin-2 and against Interleukin-15 [1] was more than 30 µM in each case.
As for `Cn1c(Cc2nn(C)c(=O)c3ccccc23)nnc1SCCCCCCCC(=O)Nc1ccc(C(=O)c2ccccc2)cc1`, the IC50 stood at 0.08 µM against Interleukin-2 and 0.05 µM against Interleukin-15 [1]. Besides, the Kd at Interleukin-15 [2] (read-out: Kd) stood at 3.5 µM.
For `Cn1nc(Cc2nnc(SCCCCCCCC(=O)Nc3ccc(Cl)cc3Cl)n2CCCO)c2ccccc2c1=O`, the IC50 on Interleukin-2 and on Interleukin-15 [1] was more than 30 µM throughout.
In the case of `Cn1c(Cc2n[nH]c(=O)c3ccccc23)nnc1SCCCCCCCC(=O)Nc1ccc(Cl)cc1Cl`, the IC50 against Interleukin-2 is more than 30 µM; at Interleukin-15 [1], 20 µM. Besides, the Kd entry at Interleukin-15 [2] is “Not Active”.
For `CN(C)CCCn1nc(Cc2nnc(SCCCCCCCC(=O)Nc3ccc(Cl)cc3Cl)n2C)c2ccccc2c1=O`, the IC50 against Interleukin-2 and at Interleukin-15 [1] was more than 30 µM throughout.
Consider `Cn1c(Cc2nn(CCCO[Si](C)(C)C(C)(C)C)c(=O)c3ccccc23)nnc1SCCCCCCCC(=O)Nc1ccc(Cl)cc1Cl`, for which the IC50 on Interleukin-2 and on Interleukin-15 [1] was more than 30 µM throughout.
Consider `Cn1nc(Cc2nnc(SCC(=O)Nc3ccc(Cl)cc3Cl)n2CCC=O)c2ccccc2c1=O`, for which the IC50 was 8.6 µM at Interleukin-2 and 4.2 µM at Interleukin-15 [1].
For `Cn1nc(Cc2nnc(SCCCCCCCC(=O)Nc3ccc(Cl)cc3Cl)n2CCC(=O)O)c2ccccc2c1=O`, the IC50 against Interleukin-2 came to 14.3 µM; on Interleukin-15 [1], 9.5 µM.
As to `CCOC(CCn1c(Cc2nn(C)c(=O)c3ccccc23)nnc1SCC(=O)Nc1ccc(Cl)cc1Cl)OCC`, the IC50 on Interleukin-2 and against Interleukin-15 [1] was more than 30 µM throughout.
In the case of `Cn1nc(Cc2nnc(SCCCCCCCC(=O)Nc3ccc(Cl)cc3Cl)n2CCCO[Si](C)(C)C(C)(C)C)c2ccccc2c1=O`, the IC50 on Interleukin-2 and at Interleukin-15 [1] was more than 30 µM throughout.
The molecule `Cn1c(Cc2nn(CCCO)c(=O)c3ccccc23)nnc1SCC(=O)Nc1ccc(Cl)cc1Cl` gave an IC50 on Interleukin-2 of more than 30 µM.
Turning to `Cn1c(Cc2nn(CCC(=O)O)c(=O)c3ccccc23)nnc1SCCCCCCCC(=O)Nc1ccc(Cl)cc1Cl`, the IC50 against Interleukin-15 [1] is more than 30 µM.
In turn, `Cn1c(Cc2nn(CCC3OCCO3)c(=O)c3ccccc23)nnc1SCC(=O)Nc1ccc(Cl)cc1Cl` yielded an IC50 on Interleukin-2 of more than 30 µM.
`CN(C)CCCn1c(Cc2nn(C)c(=O)c3ccccc23)nnc1SCCCCCCCC(=O)Nc1ccc(Cl)cc1Cl`: the IC50 against Interleukin-2 and on Interleukin-15 [1] was more than 30 µM throughout.

These data come from ChEMBL document CHEMBL4819118, “Rational modification, synthesis and biological evaluation of N-substituted phthalazinone derivatives designed to target interleukine-15 protein” (Bioorg Med Chem, 2021).
